Most compounds without a hit are left out; they make up all but 4.8% or so of the library.
NALP1 inh: NALP1 inflammasome inhibitors in reconstituted yeast, colorimetric, S. cerevisiae, triplicate retest. S. cerevisiae NALP1/ASC/caspase-1 growth, X-gal OD620, 72 h. inhibition, % at 10 µM. hit rate 0.61% among 280,000. AID 2071, 2009; in the data active = inhibition mostly above about 24%, no sharp cut-off; inactive = mostly below about 32%
UCH37 inh: inhibitors of human UCH37 deubiquitinase, primary screen, biochemical, Ub-AMC cleavage, fluorescence | Ubiquitin carboxyl-terminal hydrolase isozyme L5 (Homo sapiens), Q9Y5K5 | purified proteasome/UCH37 | inhibition, % (test concentration not listed) | hit rate 0.33% among 330,000;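 active = mean inhibition over replicate wells above about 20%, limit read from the data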;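 note: 0% = compound-free wells with enzyme and 100% = wells lacking proteasome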
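assay system = human UCH37 enzyme supplied as purified proteasome complex | amount = proteasome at 0.15 nM in the dispensed enzyme solution | schedule = 30 min compound-proteasome preincubation then 25 min substrate reaction, room temperature | measured by = fluorescence, ex 355 nm, em 460 nm | benchmarks = no-proteasome wells (full inhibition) and compound-free wells (no inhibition)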
ALR H2O2 inh: inhibitors of human ALR sulfhydryl oxidase, primary screen, biochemical, H2O2 detection, HRP-luminol luminescence, single point | FAD-linked sulfhydryl oxidase ALR (Homo sapiens), P55789 | purified ALR, DTT oxidation | inhibition, % (no concentration beside the values) | hit rate 3.8% among 290,000;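 active = mean replicate inhibition above about 79%, with every replicate also reaching it, limit read from the data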
Target sequence (P55789 whole entry, looked up): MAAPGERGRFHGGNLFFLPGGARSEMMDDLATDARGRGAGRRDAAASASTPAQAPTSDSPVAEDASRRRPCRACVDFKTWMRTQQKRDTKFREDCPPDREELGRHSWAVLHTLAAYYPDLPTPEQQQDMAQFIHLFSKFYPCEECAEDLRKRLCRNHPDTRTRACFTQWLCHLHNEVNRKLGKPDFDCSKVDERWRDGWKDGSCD
ATG4B inhibitor: ATG4B protease inhibitors, primary screen, biochemical, fluorescence, uHTS | Cysteine protease ATG4B (Homo sapiens), Q9Y4P1 | AID 504462, 2011 | hit rate 0.51% among 340,000 | ATG4B cleavage of LC3-PLA2, NBD-HPC fluorescence, 1 h | inhibition, % at 8.33 µM; in the data active = inhibition above about 40%
NLRP3 yeast inh: NALP3 inflammasome inhibitors in reconstituted yeast, primary screen, luminescence, uHTS; Yeast reconstituted NLRP3/ASC/caspase-1, beta-gal luminescence, 24 h; hit rate 0.39% among 330,000; inhibition, % at 10 µM;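 active = inhibition of 50% or more; inactive = inhibition below 50%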;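 note: plate controls were induced DMSO wells for no effect and uninduced yeast grown without galactose for full effect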
Calb FLC: C. albicans growth inhibition with fluconazole, primary screen, CaCi-2 strain, Alamar Blue fluorescence; C. albicans CaCi-2 + fluconazole, 48 h; growth inhibition, % (concentration not given with the values); hit rate 0.57% among 300,000;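 active = growth inhibition above about 58% in most replicates, limit read from the data, passing the limit was not always enough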;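 note: all wells also contain fluconazole at 8 µg/ml as a sub-toxic cotreatment; 0% = median of DMSO wells and 100% = median of geldanamycin control wells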
NALP3 yeast conf: NALP3 inhibitors retested in yeast, confirmation, luminescence, single concentration; AID 435006, 2010; inhibition, % at 10 µM; shares compounds with NLRP3 yeast inh; hit rate 81% among 1,300; yeast expressing human NALP3; in the data active = inhibition above about 48%
Casp1-ASC yeast: CASP1-PYCARD signaling inhibition in yeast, confirmatory test, counterassay for NLRP3 inhibitor program, one-dose | yeast expressing Caspase-1-ASC, luminescence counter screen | hit rate 66% among 1,000 | shares compounds with NLRP3 yeast inh | inhibition, % at 10 µM
NALP3 retest: NALP3 inhibitors in yeast, repeat test, confirmation, luminescence, single concentration, retest; shares compounds with NLRP3 yeast inh; yeast expressing human NALP3, luminescence read-out; inhibition, % at 10 µM; hit rate 53% among 1,000; AID 488794, 2010
* = called active by the depositor; ? = inconclusive; / = not tested or not shown. Cut-off read from the data, not from the text of the source, unless noted: active = inhibition above about 50%; inactive = the rest.

SMILES	NALP1 inh	UCH37 inh	ALR H2O2 inh	ATG4B inhibitor	NLRP3 yeast inh	Calb FLC	NALP3 yeast conf	Casp1-ASC yeast	NALP3 retest
N#Cc1ccc(C=NNC(=O)c2cccc(S(=O)(=O)N3CCOCC3)c2)cc1	/	7	/	/	/	/	/	/	/
CCCCOC(=O)Nc1nnc(CCc2ccccc2)s1	8	-7	-10	-3	52*	14	33	/	/
COc1ccc(OCC(=O)NN=Cc2ccc(N(C)C)cc2)cc1	/	-293	/	/	/	/	/	/	/
FC(F)(F)c1cc(-c2ccco2)nc(NCc2cccnc2)n1	6	-36	25	7	53*	36	66*	52*	36
CCC1S/C(=C(\C#N)C(=O)NCc2ccco2)N(c2ccc(F)cc2)C1=O (configuration not stated)	19	2	6	-6	5	-2	/	/	/
CCOC(=O)c1ccc(NC(=O)c2nc(S(=O)(=O)Cc3ccccc3)ncc2Cl)cc1	10	/	-3	-9	2	-2	/	/	/
CCc1nnc(NC(=S)Nc2ccccc2)s1	1	6	-3	-3	55*	?	46	/	/
Cc1ccc(/C=C(\C#N)c2nc3ccccc3[nH]2)s1	-17	2	4	-14	51*	9	63*	45	47
CC1Oc2ccccc2N(Cc2ccccc2Cl)C1=O (configuration not stated)	6	1	2	9	-144	-8	6	/	/
CN1CCN(c2ccc(NC(=O)c3cccc(OCc4ccccc4)c3)cc2)CC1	31*	3	-13	6	50*	-7	55*	39	37
O=C(Cc1cccs1)NN=Cc1ccccn1	/	2	/	/	/	/	/	/	/
Cc1ccc(OCc2nc(-c3cccnc3)no2)cc1C	12	5	0	-3	51*	-3	61*	36	40
S=C(NC1CCCCC1)NN(c1ccccc1)c1ccccc1	46	4	6	-5	1	-41	/	/	/
CCOC(=O)c1nc(C)nc(Sc2n[nH]c(-c3cc(Cl)cc(Cl)c3)n2)c1C	/	3	61	2	51*	-3	31	/	/
Cc1c(C)c2c(C)nn(-c3ccccc3)c2[nH]c1=O	2	0	4	6	10	-2	/	/	/
O=C(CNc1cccc(C(F)(F)F)c1)NN=Cc1cccc(Br)c1	/	1	/	/	/	/	/	/	/
N#C/C(=N/Nc1ccc(OC(F)(F)F)cc1)C(N)=S	7	/	57	-1	86*	81*	97*	/	/
COc1cc(C=NNC(=O)C(=O)NCC2CCCO2)ccc1O (configuration not stated)	/	9	/	/	/	/	/	/	/
CCCCOc1cccc(/C=C(\C#N)C(=O)NC2CC2)c1	18	0	47	-8	51*	4	54*	38	32
CCC(=NNC(=O)c1ccc(N2CCCC2=O)cc1)c1ccccc1	/	-1	/	/	/	/	/	/	/
Nc1nc2ccccc2n1N=Cc1ccc(-c2ccccc2)o1	/	-67	/	/	/	/	/	/	/
Cc1cc(C)c(S(=O)(=O)N=C2C=CC(=O)C(Cl)=C2)c(C)c1	/	0	/	/	/	/	/	/	/
FC(F)(F)c1cccc(-c2nc3nc(Cl)c(Cl)nc3[nH]2)c1	37	/	9	-2	61*	28	97*	42	45
CNc1nc(SCc2ccc(C)cc2)nc2c1CCCC2	99*	0	-8	6	97*	1	99*	99*	99*
Cc1nnsc1C(=O)NN=Cc1ccc(OC(F)(F)F)cc1	/	-2	/	/	/	/	/	/	/
O=[N+]([O-])c1ccc(NN=C2CC3CC=CC23)c([N+](=O)[O-])c1 (configuration not stated)	/	5	/	/	/	/	/	/	/

Source: PubChem BioAssay
